For 31 molecules, MIC, selectivity ratio and CC50 results are on record in ChEMBL document CHEMBL5576155, “Expanding the chemical space of ester of quinoxaline-7-carboxylate 1,4-di-N-oxide derivatives as potential antitubercular agents” (RSC Med Chem, 2024).

Bounds are passed on as bounds.

Data set [1] relates to Mycobacterium tuberculosis. The data set is described as follows: Antitubercular activity against Mycobacterium tuberculosis H37Rv assessed as reduction in microbial growth incubated for 10 days under anaerobic condition followed by 28 hrs incubation with aerobic condition further incubated 7 days at 5 % CO2 condition by low-oxygen recovery assay. The format is functional. As to conditions: time 436 hrs.

Data set [2] has as its system Mycobacterium tuberculosis. As to the kind of experiment: Antitubercular activity against Mycobacterium tuberculosis H37Rv assessed as reduction in microbial growth by MABA. The format is functional. The essentials: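 M. tuberculosis H37Rv tested in vitro by modified Alamar blue microplate assay (MABA), with rifampicin and isoniazid as reference drugs. MIC was the lowest drug concentration giving 90% inhibition. Triplicate independent experiments.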

A short description of data set [3]: Selectivity index, ratio of CC50 for cytotoxicity against mouse J774.2 cell to MIC for antibacterial activity against Mycobacterium tuberculosis H37Rv. Type of data set: toxicity. The note with it: J774.2 cells, read-out: Selectivity Index. Put shortly:
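CC50 was measured in murine macrophage J774.2 cells grown in RPMI 1640 with 10% FBS, 1% MEM-NEAA and antibiotic–antifungal mix at 37 °C, 5% CO2. 1 × 10^5 cells per well received serial dilutions in triplicate, with 0.1% DMSO as negative control. Viability was read by MTT. SI is CC50 over the MABA MIC against H37Rv.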

A short description of data set [4]: Cytotoxicity against mouse J774.2 cells assessed as reduction in cell viability by MTT assay. The format is toxicity, cell-based. Put shortly:
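Murine macrophage J774.2 grown in RPMI 1640 with 10% FBS, 1% MEM-NEAA and 100 U mL−1 antibiotic–antifungal, at 37 °C, 5% CO2, humidified. Cells washed and plated at 1 × 10^5 per well. Serial-dilution dose–response run in triplicate, with 0.1% DMSO as negative control. Viability read by MTT colorimetric assay. CC50 derived from the dose–response.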

For the molecule `COC(=O)c1c(C)[n+]([O-])c2ccc(C(=O)OCC(C)C)cc2[n+]1[O-]`, the minimal inhibitory concentration (MIC) (in general, the lowest concentration found to suppress growth) in data set [1] was 2.01 µM; in data set [2], 0.84 µM.

For the molecule `CCCCOC(=O)c1ccc2c(c1)[n+]([O-])c(C(=O)c1ccccc1)c(C)[n+]2[O-]`, the selectivity ratio in data set [3] was 10.2. The MIC was found to be 5.37 µM in data set [1] and 1.95 µM in data set [2]. For the same molecule, in data set [4], the CC50 (as a rule, the concentration at which the toxic effect on the cells reaches its halfway point) came out at 17.7 µM.

For `CCCCOC(=O)c1ccc2c(c1)[n+]([O-])c(C(=O)Nc1ccc(C)cc1C)c(C)[n+]2[O-]`, the MIC in data set [1] and in data set [2] was > 118 µM each time.

For the molecule `Cc1c(C(=O)c2ccccc2)[n+]([O-])c2cc(C(=O)OCC(C)C)ccc2[n+]1[O-]`, in data set [3], the selectivity ratio was determined as 10.2. For the same molecule, the MIC in data set [1] was found to be 2.68 µM; in data set [2], 0.95 µM. Besides, the 50% cytotoxic concentration (CC50) in data set [4] came to 34.2 µM.

Regarding `CC(C)OC(=O)c1ccc2c(c1)[n+]([O-])c(C(=O)c1cccs1)c(C(F)(F)F)[n+]2[O-]`, the minimum inhibitory concentration (MIC) amounted to 0.54 µM in data set [1] and 0.19 µM in data set [2].

For `CC(C)COC(=O)c1ccc2c(c1)[n+]([O-])c(C(=O)c1ccccc1)c(C(F)(F)F)[n+]2[O-]`, the MIC in data set [1] stood at 0.92 µM; in data set [2], 0.53 µM.

As to `CCCCOC(=O)c1ccc2c(c1)[n+]([O-])c(C(=O)OC)c(C)[n+]2[O-]`, in data set [3], the selectivity ratio was 10.2. Also, the values for the MIC in data set [1] and in data set [2] were 5.24 µM and 0.87 µM, respectively. The CC50 in data set [4] came out at 46.2 µM.

Turning to `CC(C)COC(=O)c1ccc2c(c1)[n+]([O-])c(C(=O)c1ccc3ccccc3c1)c(C(F)(F)F)[n+]2[O-]`, the MIC in data set [1] amounted to 2.33 µM; in data set [2], 1.38 µM.

For the molecule `CCCCOC(=O)c1ccc2c(c1)[n+]([O-])c(C(=O)c1ccc3ccccc3c1)c(C(F)(F)F)[n+]2[O-]`, the selectivity ratio in data set [3] was 10.2. Further, the MIC in data set [1] came to 3.04 µM; in data set [2], 1.07 µM. The CC50 in data set [4] is > 200 µM.

Take `Cc1c(C(=O)Nc2ccccc2)[n+]([O-])c2cc(C(=O)OCC(C)C)ccc2[n+]1[O-]`: in data set [3], the selectivity ratio is 10.2. Further, the minimal inhibitory concentration (MIC) in data set [1] was 2.73 µM; in data set [2] it was 2.56 µM. For the same molecule, the CC50 in data set [4] is > 200 µM.

Consider `CCCCOC(=O)c1ccc2c(c1)[n+]([O-])c(C(=O)Nc1ccc(Cl)cc1)c(C)[n+]2[O-]`, for which, in data set [3], the selectivity ratio turned out to be 10.2. The MIC in data set [1] and in data set [2] was > 117 µM each time. In addition, the CC50 in data set [4] turned out to be 50.3 µM.

On to `CCCCOC(=O)c1ccc2c(c1)[n+]([O-])c(C(C)=O)c(C(F)(F)F)[n+]2[O-]`, for which the selectivity ratio in data set [3] worked out at 10.2. The MIC in data set [1] worked out at 0.97 µM; in data set [2], 0.62 µM. In addition, the CC50 in data set [4] was > 200 µM.

With `CC(C)COC(=O)c1ccc2c(c1)[n+]([O-])c(C(=O)c1cccs1)c(C(F)(F)F)[n+]2[O-]`, in data set [3], the selectivity ratio is 10.2. Besides, the values for the minimal inhibitory concentration (MIC) in data set [1] and in data set [2] were 0.77 µM and 0.55 µM, respectively. Besides, the CC50 in data set [4] amounted to 43.9 µM.

Turning to `NNC(=O)c1ccncc1` [ISONIAZID], the MIC in data set [1] was > 933 µM; in data set [2] it was 2.92 µM.

For `CC(=O)c1c(C(F)(F)F)[n+]([O-])c2ccc(C(=O)OCC(C)C)cc2[n+]1[O-]`, the selectivity ratio in data set [3] worked out at 10.2. Moreover, the MIC in data set [1] came out at 0.94 µM; in data set [2] it was 0.7 µM. Also, in data set [4], the CC50 was determined as 25.4 µM.

`CCCCOC(=O)c1ccc2c(c1)[n+]([O-])c(C(=O)OCC)c(C)[n+]2[O-]`: the selectivity ratio in data set [3] is 10.2. Moreover, the MIC in data set [1] was 6.24 µM; in data set [2], 1.38 µM. Moreover, in data set [4], the CC50 is > 200 µM.

Turning to `CCCCOC(=O)c1ccc2c(c1)[n+]([O-])c(C(=O)OC(C)(C)C)c(C)[n+]2[O-]`, the selectivity ratio in data set [3] amounted to 10.2. For the same molecule, the minimum inhibitory concentration (MIC) was determined as 128 µM in data set [1] and 14.7 µM in data set [2]. Further, in data set [4], the CC50 was > 200 µM.

For the molecule `CCCCOC(=O)c1ccc2c(c1)[n+]([O-])c(C(=O)OCC)c(C(F)(F)F)[n+]2[O-]`, the selectivity ratio in data set [3] worked out at 10.2. For the same molecule, the MIC in data set [1] came to 0.87 µM; in data set [2], 0.57 µM. Also, the CC50 in data set [4] is > 200 µM.

In the case of `CCCCOC(=O)c1ccc2c(c1)[n+]([O-])c(C(=O)c1ccccc1)c(C(F)(F)F)[n+]2[O-]`, in data set [3], the selectivity ratio is 10.2. The MIC in data set [1] amounted to 0.88 µM; in data set [2] it was 0.53 µM. The CC50 in data set [4] is 48.4 µM.

As for `CO[C@H]1/C=C/O[C@@]2(C)Oc3c(C)c(O)c4c(O)c(c(/C=N/N5CCN(C)CC5)c(O)c4c3C2=O)NC(=O)/C(C)=C\C=C\[C@H](C)[C@H](O)[C@@H](C)[C@@H](O)[C@@H](C)[C@H](OC(C)=O)[C@@H]1C` [RIFAMPIN], the MIC in data set [1] came out at 0.06 µM; in data set [2], 0.02 µM.

`Cc1c(C(=O)Nc2ccc(Cl)cc2)[n+]([O-])c2cc(C(=O)OCC(C)C)ccc2[n+]1[O-]`: the MIC in data set [1] is 1.86 µM; in data set [2], 1.63 µM.

As to `CC(=O)c1c(C)[n+]([O-])c2ccc(C(=O)OCC(C)C)cc2[n+]1[O-]`, the selectivity ratio in data set [3] amounted to 10.2. The MIC in data set [1] was 1.82 µM; in data set [2], 0.94 µM. In addition, in data set [4], the CC50 is 87.2 µM.

Regarding `CCCCOC(=O)c1ccc2c(c1)[n+]([O-])c(C(=O)OCc1ccccc1)c(C)[n+]2[O-]`, the selectivity ratio in data set [3] was found to be 10.2. Besides, the MIC is 1.73 µM in data set [1] and 0.59 µM in data set [2]. In data set [4], the 50% cytotoxic concentration (CC50) was > 200 µM.

On to `CCCCOC(=O)c1ccc2c(c1)[n+]([O-])c(C(=O)c1cccs1)c(C(F)(F)F)[n+]2[O-]`, for which the MIC in data set [1] came to 0.86 µM; in data set [2], 0.57 µM.

In the case of `CC(C)COC(=O)c1ccc2c(c1)[n+]([O-])c(C(=O)c1ccco1)c(C(F)(F)F)[n+]2[O-]`, in data set [3], the selectivity ratio was 10.2. The MIC came out at 1.65 µM in data set [1] and 0.68 µM in data set [2]. The CC50 in data set [4] came out at 81.8 µM.

On to `CCCCOC(=O)c1ccc2c(c1)[n+]([O-])c(C(=O)Nc1ccccc1)c(-c1ccccc1)[n+]2[O-]`, for which the selectivity ratio in data set [3] turned out to be 10.2. In addition, the MIC in data set [1] came out at 9.74 µM; in data set [2], 3.3 µM. The 50% cytotoxic concentration (CC50) in data set [4] was determined as 44.1 µM.

On to `CCCCOC(=O)c1ccc2c(c1)[n+]([O-])c(C(C)=O)c(C)[n+]2[O-]`, for which the selectivity ratio in data set [3] was 10.2. In addition, the figures for the MIC in data set [1] and in data set [2] were 2.3 µM and 0.88 µM, respectively. In addition, the CC50 in data set [4] was 58.4 µM.

As to `CCOC(=O)c1ccc2c(c1)[n+]([O-])c(C(=O)c1cccs1)c(C(F)(F)F)[n+]2[O-]`, the MIC was found to be 0.51 µM in data set [1] and 0.24 µM in data set [2].

For `CC(C)COC(=O)c1ccc2c(c1)[n+]([O-])c(C(=O)Nc1ccccc1)c(-c1ccccc1)[n+]2[O-]`, the selectivity ratio in data set [3] is 10.2. For the same molecule, the MIC came out at 1.49 µM in data set [1] and 0.57 µM in data set [2]. The CC50 in data set [4] was > 200 µM.

For the molecule `Cc1ccc(NC(=O)c2c(C)[n+]([O-])c3ccc(C(=O)OCC(C)C)cc3[n+]2[O-])c(C)c1`, the selectivity ratio in data set [3] was determined as 10.2. For the same molecule, the MIC came to 12.3 µM in data set [1] and 19.7 µM in data set [2]. The CC50 in data set [4] is > 200 µM.

`Cc1ccc(NC(=O)c2c(C)[n+]([O-])c3cc(C(=O)OCC(C)C)ccc3[n+]2[O-])c(C)c1`: the selectivity ratio in data set [3] came to 10.2. For the same molecule, the MIC in data set [1] and in data set [2] was > 118 µM in each case. In addition, the 50% cytotoxic concentration (CC50) in data set [4] is > 200 µM.
